Columns and labels:
[1] = molecular target: Delta-type opioid receptor (Homo sapiens, UniProt P41143); assay: Inhibition of [35S]GTP-gamma-S binding to human delta opioid receptor expressed in CHO cells; type: functional, cell-based
Procedure, shortened: (§1)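 CHO-expressed receptor membranes (10 µg) in 50 mM HEPES pH 7.4 with EDTA, 5 mM MgCl2, 30 µM GDP, DTT, 100 mM NaCl, PMSF, BSA and 0.1 nM [35S]GTPγS. Test drug at various concentrations, duplicate or triplicate, 90 min at 30 °C. Nonspecific binding with 10 µM GTPγS.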

[2] = Selectivity for human delta opioid receptor over rat mu opioid receptor
[3] = molecular target: T1, Cholecystokinin receptor (Homo sapiens) (UniProt P32239+P32238); assay: Agonist activity at CCK receptor of guinea pig ileum at 1 uM; type: functional, tissue-based; settings: Cavia porcellus, target entry is the homologue from another species
Procedure, shortened: (§2)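 Guinea pig ileum LMMP strips (male Hartley), 20-mL baths, 1 g tension, oxygenated Krebs bicarbonate buffer, 37 °C. Tissue first challenged with 67 mM KCl to set maximal contraction. Test compound added to the bath; agonist activity taken as contraction height as a percentage of the maximal KCl contraction (A50).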

[4] = molecular target: Mu-type opioid receptor (Rattus norvegicus) (UniProt P33535); assay: Inhibition of [35S]GTP-gamma-S binding to rat mu opioid receptor expressed in CHO cells; type: functional, cell-based; procedure, shortened: as §1
[5] = molecular target: T1, Cholecystokinin receptor (Homo sapiens); assay: Antagonist activity at CCK receptor by inhibition of CCK8-induced muscle contraction in unstimulated GPI/LMMP; type: functional; settings: Cavia porcellus; target entry is the homologue from another species
Procedure, shortened: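 Male Hartley guinea pig ileum LMMP strips, 1 g tension, oxygenated Krebs bicarbonate buffer, 37 °C; 67 mM KCl sets maximal contractility. Initial noncumulative CCK-8 dose-response curve built. Test compound added without electrical stimulation; 3 min later the CCK-8 curve was rebuilt at an antagonist dose giving about a 3-fold rightward shift. Ke is the antagonist concentration halving CCK-8 activity.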

[6] = molecular target: T1, Cholecystokinin receptor (Homo sapiens); assay: Agonist activity at CCK receptor of guinea pig ileum at 300 nM; type: functional, tissue-based; settings: Cavia porcellus, target entry is the homologue from another species; procedure, shortened: as §2
Mu-type opioid receptor = Mu-type opioid receptor (Cavia porcellus, UniProt P97266); assay: Agonist activity at mu opioid receptor by inhibition of muscle contraction in electrically stimulated isolated guinea pig ileum; type: functional, tissue-based
Procedure, shortened: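 Longitudinal muscle–myenteric plexus strips from male Hartley guinea pig ileum, 1 g tension, oxygenated Krebs at 37 °C, 15 min equilibration. Stimulated at 0.1 Hz, 0.4 ms, supramaximal voltage. Integrity checked with PL-017 (10 nM). Compound added until maximal inhibition. Inhibition taken as contraction height 1 min before versus 3 min after dosing. IC50 from Hill-equation fit.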

[7] = molecular target: Delta-type opioid receptor (Mus musculus, UniProt P32300); assay: Agonist activity at delta opioid receptor by inhibition of muscle contraction in electrically stimulated isolated mouse vas deferens; type: functional, tissue-based
Procedure, shortened: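 Male ICR mouse vasa deferentia in 20-mL baths, 0.5 g tension, oxygenated Mg-free Krebs at 37 °C; field stimulation 0.1 Hz, 2.0 ms single pulses, supramaximal voltage. Tissue integrity checked with DPDPE (10 nM). Compound added cumulatively until maximal inhibition. Inhibition taken as mean contraction height for 1 min before dosing versus height 3 min after. IC50 from Hill-equation fit by nonlinear least squares.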

[8] = molecular target: T1, Cholecystokinin receptor (Homo sapiens); assay: Antagonist activity at CCK receptor by inhibition of CCK8-induced muscle contraction in unstimulated GPI/LMMP at 1 uM; type: functional; settings: Cavia porcellus, filed as partial agonist, target entry is the homologue from another species

T1 sequence (P32238 whole entry, looked up): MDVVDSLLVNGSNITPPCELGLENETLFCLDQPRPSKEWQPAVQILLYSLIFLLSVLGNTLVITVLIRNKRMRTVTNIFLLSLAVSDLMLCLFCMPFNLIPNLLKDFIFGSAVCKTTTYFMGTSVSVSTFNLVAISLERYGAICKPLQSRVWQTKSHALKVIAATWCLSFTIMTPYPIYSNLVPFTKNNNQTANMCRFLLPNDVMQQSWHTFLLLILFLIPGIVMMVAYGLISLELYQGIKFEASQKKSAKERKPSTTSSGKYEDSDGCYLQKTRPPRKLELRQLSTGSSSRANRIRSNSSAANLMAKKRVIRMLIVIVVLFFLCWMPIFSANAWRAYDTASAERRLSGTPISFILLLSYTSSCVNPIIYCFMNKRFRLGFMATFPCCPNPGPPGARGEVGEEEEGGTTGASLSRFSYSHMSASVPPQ
T1 sequence (P32239 whole entry, looked up): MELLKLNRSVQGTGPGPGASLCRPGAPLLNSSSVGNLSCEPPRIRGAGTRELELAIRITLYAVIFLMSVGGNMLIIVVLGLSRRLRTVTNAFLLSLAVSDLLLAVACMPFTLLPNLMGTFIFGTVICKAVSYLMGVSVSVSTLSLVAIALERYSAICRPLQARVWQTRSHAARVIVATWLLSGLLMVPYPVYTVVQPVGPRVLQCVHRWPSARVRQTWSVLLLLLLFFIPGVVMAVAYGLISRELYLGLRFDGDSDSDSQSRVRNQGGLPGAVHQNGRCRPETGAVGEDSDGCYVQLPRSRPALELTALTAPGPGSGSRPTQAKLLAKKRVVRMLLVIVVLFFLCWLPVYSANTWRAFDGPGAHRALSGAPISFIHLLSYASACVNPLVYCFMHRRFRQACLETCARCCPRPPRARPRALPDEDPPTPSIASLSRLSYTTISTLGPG
Chain of Mu-type opioid receptor (Rattus norvegicus) (P33535 whole entry): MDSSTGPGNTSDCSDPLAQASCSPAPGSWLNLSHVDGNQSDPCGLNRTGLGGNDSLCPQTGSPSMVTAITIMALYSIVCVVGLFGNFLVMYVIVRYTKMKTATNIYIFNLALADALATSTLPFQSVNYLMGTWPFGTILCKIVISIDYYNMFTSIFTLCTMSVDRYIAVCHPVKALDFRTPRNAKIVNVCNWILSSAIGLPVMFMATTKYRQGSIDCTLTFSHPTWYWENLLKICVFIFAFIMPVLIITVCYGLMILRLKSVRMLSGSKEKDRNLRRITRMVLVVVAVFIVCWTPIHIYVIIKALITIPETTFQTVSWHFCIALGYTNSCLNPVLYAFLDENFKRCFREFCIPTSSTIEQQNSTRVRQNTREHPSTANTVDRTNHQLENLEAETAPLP
Chain of Delta-type opioid receptor (Homo sapiens, UniProt P41143) (P41143 whole entry): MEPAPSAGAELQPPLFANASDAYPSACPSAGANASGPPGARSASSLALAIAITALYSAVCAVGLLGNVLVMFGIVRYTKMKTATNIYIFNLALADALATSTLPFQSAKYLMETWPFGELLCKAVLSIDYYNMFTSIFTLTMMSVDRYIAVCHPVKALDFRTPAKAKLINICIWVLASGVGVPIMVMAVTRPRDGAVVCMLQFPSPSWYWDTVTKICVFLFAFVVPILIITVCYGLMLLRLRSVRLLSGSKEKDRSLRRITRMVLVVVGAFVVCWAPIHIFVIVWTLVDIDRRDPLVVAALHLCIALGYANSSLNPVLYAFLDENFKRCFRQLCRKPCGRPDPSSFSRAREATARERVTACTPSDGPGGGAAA
Chain of Delta-type opioid receptor (Mus musculus, UniProt P32300) (P32300 whole entry): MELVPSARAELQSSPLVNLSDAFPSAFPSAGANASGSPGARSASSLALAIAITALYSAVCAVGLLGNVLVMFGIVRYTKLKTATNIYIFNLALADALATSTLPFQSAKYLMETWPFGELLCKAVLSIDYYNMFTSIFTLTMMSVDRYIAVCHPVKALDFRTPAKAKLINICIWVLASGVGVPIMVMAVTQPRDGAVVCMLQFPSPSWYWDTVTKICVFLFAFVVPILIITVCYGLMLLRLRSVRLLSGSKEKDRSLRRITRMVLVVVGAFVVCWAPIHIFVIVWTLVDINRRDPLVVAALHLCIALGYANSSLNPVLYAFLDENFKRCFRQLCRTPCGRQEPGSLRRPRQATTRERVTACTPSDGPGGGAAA
Chain of Mu-type opioid receptor (P97266 whole entry): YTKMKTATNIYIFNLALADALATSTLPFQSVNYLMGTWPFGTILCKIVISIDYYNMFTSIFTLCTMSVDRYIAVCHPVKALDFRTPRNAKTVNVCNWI

Compound	Emax [1] [%]	Selectivity ratio [2]	Activity [3] [%]	Emax [4] [%]	Ke [5] [nM]	Activity [6] [%]	IC50 (Mu-type opioid receptor) [µM]	IC50 [7] [µM]	Ke [8]
CCCC[C@H](NC(=O)[C@H](CC(=O)O)NC(=O)[C@H](Cc1ccccc1)NN[C@@H](Cc1ccccc1)C(=O)NCC(=O)N[C@H](C)C(=O)N[C@@H](Cc1ccc(O)cc1)C(=O)O)C(=O)N[C@H](Cc1cn(C(=O)OC23CC4CC(CC(C4)C2)C3)c2ccccc12)C(=O)O	25	430	0	103	44	–	–	–	–
CCCC[C@@H](C(=O)N[C@@H](CC(=O)O)C(=O)N[C@@H](Cc1ccccc1)C(N)=O)N(C)C(=O)[C@H](Cc1c[nH]c2ccccc12)NC(=O)CNC(=O)[C@@H](Cc1ccccc1)NC(=O)[C@H](Cc1ccc(O)cc1)NC(=O)[C@@H](N)CC(=O)O	–	–	–	–	66	0	0.22	0.029	–
CCCC[C@@H](C(=O)N[C@H](Cc1cn(C(=O)OC(C)(C)C)c2ccccc12)C(=O)O)N(C)C(=O)[C@H](CC(=O)O)NC(=O)[C@H](Cc1ccccc1)NN[C@@H](Cc1ccccc1)C(=O)NCC(=O)N[C@H](C)C(=O)N[C@@H](Cc1ccc(O)cc1)C(=O)O	120	–	5	130	–	–	–	–	Partial agonist

From ChEMBL document CHEMBL1138152, “Design and synthesis of novel hydrazide-linked bifunctional peptides as delta/mu opioid receptor agonists and CCK-1/CCK-2 receptor antagonists” (J Med Chem, 2006)
